Entries after “also recorded” stand apart in the source; their conditions may differ. Like-named read-outs stand apart in the source and are kept apart here.
Legend:
[1] = Mass balance: excretion of total radioactivity in urine and feces; type: in vivo, human
Method in brief: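 Six healthy men received one oral 75‑mg solution (30 ml, ~3.6 MBq/~100 μCi ¹⁴C label), followed by two 50‑ml bottle rinses. Urine got scintillation cocktail directly. Feces were homogenized with equal weight of water, dried, and combusted with CO2 trapped in absorber. LSC was done in duplicate. Excretion was expressed against the administered radioactive dose over nominal collection intervals, with descriptive statistics.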

[2] = type: in vivo, human; conditions: for AUC0-t of total radioactivity, GM (GM CV, %) / AUC0–24h of total radioactivity, GM (GM CV, %) / Cmax of total radioactivity, GM (GM CV, %) / Tmax of total radioactivity, median (min, max): single 75-mg oral dose
Method in brief: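 After a single oral 75‑mg ¹⁴C dose in six healthy men, total radioactivity was measured by duplicate LSC. Plasma was spiked directly with cocktail; whole blood was solubilized and decolorized first. Plasma LLOQ was 9.91 ng eq/ml (30 dpm/ml), with sampling from 0.25 h postdose. Noncompartmental parameters used actual sampling times, with descriptive statistics.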

[3] = Plasma PK of evobrutinib by validated LC-MS/MS; type: in vivo, human
Method in brief: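 Unlabeled drug was measured in K2EDTA plasma (100 µL) by validated LC‑MS/MS with an isotopically labeled internal standard. LLOQ was 0.600 ng/ml, linear to 600 ng/ml with 1/x2‑weighted regression. Participants were six healthy men given a single oral 75‑mg solution dose. Noncompartmental Cmax, Tmax, AUC, t1/2, Vz/F and CL/F used actual sampling times. Parent AUC was related to plasma total‑radioactivity AUC.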

[4] = Metabolite profiling and identification in plasma, urine and feces; type: in vivo, human
Method in brief: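 UPLC‑HR‑MS (QTof) with the eluent fractionated every 7 s, off‑line microplate scintillation counting, and reconstructed radiochromatograms. Urine and feces were pooled per participant covering ≥90% of excreted radioactivity, excluding low‑radioactivity intervals. Plasma (1–24 h) was exhaustively extracted with ethanol/acetonitrile, evaporated under nitrogen at 37°C, and redissolved in ACN/MeOH/water 1+1+8. Nonextractable radioactivity was the precipitate counted by LSC, as % of total. AUCs were noncompartmental.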

Safety = type: in vivo, human; conditions: single dose of ^14C-evobrutinib
[5] = cited from earlier work
BTK = conditions: cited from earlier work
[6] = tested on: patients with relapsing MS; conditions: cited from earlier work
human hepatocytes = conditions: cited from earlier work
rat hepatocytes = conditions: cited from earlier work
[7] = single 75-mg oral dose of ^14C-evobrutinib, six healthy men, within 168 h

Molecule: C=CC(=O)N1CCC(CNc2ncnc(N)c2-c2ccc(Oc3ccccc3)cc2)CC1 [evobrutinib]
- Unchanged evobrutinib in excreta (urine or feces) ([1]; single 75-mg oral dose): No unchanged evobrutinib was detected; also recorded: No unchanged evobrutinib was recovered
- Total radioactivity excreted in feces, arithmetic mean percentage of dose [1, 7]: 71.0%
- Total radioactivity excreted in urine, arithmetic mean percentage of dose [1, 7]: 20.6%
- Radioactive dose excreted in feces within 96 h, range ([1]; single 75-mg oral dose, 0-96 h): 66.4–73.5%
- Total radioactivity excreted within 72 h after administration (mean) ([1]; single 75-mg oral dose, urine plus feces, first 72 h): 85.3%
- Mean total radioactivity recovery within 96 h ([1]; single 75-mg oral dose, urine plus feces, within 96 h): 89.7%
- Mean total radioactivity recovery ([1]; single 75-mg oral dose, urine plus feces, within 168 h): 91.6%
- Mean blood to plasma ratio of total radioactivity ([2]; at 72 and 96 h postdose): 1.6
- Mean blood to plasma ratio of total radioactivity ([2]; at 0.25 h postdose): 0.6
- Time of individual maximum total radioactivity concentration in plasma, range ([2]; plasma, postdose): 0.25 to 1 h
- AUC0-t of total radioactivity, GM (GM CV, %) ([2]; plasma): 3915 (32.7) ng (eq) h/ml
- AUC0–24h of total radioactivity, GM (GM CV, %) ([2]; plasma): 2805 (14.8) ng (eq) h/ml
- Cmax of total radioactivity, GM (GM CV, %) ([2]; plasma): 1047 (22.8) ng eq/ml
- Tmax of total radioactivity, median (min, max) ([2]; plasma): 0.5 h
- Tmax of total radioactivity, median (min, max) ([2]; plasma, listed as 14C‐radiolabeled evobrutinib): 0.50 (0.25, 1.00) h
- AUC0-t of total radioactivity, GM (GM CV, %) ([2]; whole blood): 4944 (13.6) ng (eq) h/ml
- AUC0–24h of total radioactivity, GM (GM CV, %) ([2]; whole blood): 2001 (9.9) ng (eq) h/ml
- Cmax of total radioactivity, GM (GM CV, %) ([2]; whole blood): 623 (25.5) ng eq/ml
- Tmax of total radioactivity, median (min, max) ([2]; whole blood): 0.5 h
- Tmax of total radioactivity, median (min, max) ([2]; whole blood, listed as 14C‐radiolabeled evobrutinib): 0.50 (0.25, 1.00) h
- Cmax ([3]; human, plasma, po, 75 mg): 321 ng/mL
- Half-life ([3]; human, plasma, po, 75 mg): 79.8 min
- Vd/F ([3]; human, plasma, po, 75 mg): 381 L
- Time of individual maximum evobrutinib plasma concentration, range ([3]; plasma, postdose): 0.25 to 0.50 h
- AUC0-t of evobrutinib, GM (GM CV, %) ([3]; plasma, single 75-mg oral dose): 375 (19.4) ng (eq) h/ml
- AUC0–24h of evobrutinib, GM (GM CV, %) ([3]; plasma, single 75-mg oral dose): 378 (19.4) ng (eq) h/ml
- CL/F, GM (GM CV, %) ([3]; plasma, single 75-mg oral dose): 199 (19.4) L/h
- Tmax of evobrutinib, median (min, max) ([3]; plasma, single 75-mg oral dose): 0.5 h
- Tmax of evobrutinib, median (min, max) ([3]; plasma, single 75-mg oral dose, listed as Evobrutinib): 0.50 (0.25, 0.55) h
- Parent drug share of total radioactivity plasma exposure (AUC) ([3]; single dose): 10–13%
- Number of metabolites detected and elucidated in feces ([4]; feces): 30
- Number of phase I metabolites fully or partially elucidated ([4]; in vivo): 40
- Number of phase II metabolites fully or partially elucidated ([4]; in vivo): 18
- Total number of metabolites identified in urine, feces, and plasma ([4]; in vivo): 58
- Number of metabolites detected and elucidated in plasma ([4]; plasma): 24
- Geometric mean AUC0–24 of nonextractable radioactivity ([4]; plasma, after exhaustive extraction): 1085 h٠ng eq/ml
- Unchanged evobrutinib in feces ([4]; pooled feces): not detected
- Unchanged evobrutinib in urine metabolite profiles ([4]; pooled urine): not detected
- Number of metabolites detected and elucidated in urine ([4]; urine): 41
- Nausea, headache, epistaxis, and nasopharyngitis, number of participants each (Safety): 1 participant each
- Oropharyngeal pain, number of participants (Safety): 2 participants
- Serious AEs, deaths, or withdrawals (Safety): no serious AEs, deaths, or withdrawals
- Severity and relatedness of AEs (Safety): mild and not considered study treatment related
- Participants who experienced an adverse event (Safety; four of six participants): 67%
- Half-life ([5]; 25–200 mg doses): 1.8 to 2.6 h
- Participants with treatment-emergent adverse events ([5]; after multiple-dosing, 13 participants): 48.1%
- Participants with treatment-emergent adverse events ([5]; after single-dosing, nine participants): 25%
- Severity of most TEAEs [5]: mild
- Half-life ([5]; healthy participants): ~ 2 h
- Time to reach maximum plasma concentration (Tmax) ([5]; healthy participants): ~ 0.5 h
- Dose-proportionality, accumulation and time-dependency of PK ([5]; single 25-500 mg, 25-200 mg q.d. for 14 days): dose‐proportional, with no accumulation or time‐dependency with repeat dosing
- BTK occupancy after multiple daily dosing (BTK; 25 mg, multiple daily dosing, healthy participants): Full BTK occupancy
- BTK occupancy at 96 h (BTK; doses of greater than or equal to 100 mg): greater than 50%
- Maximum BTK occupancy (BTK; reached within ~ 4 h after single doses of greater than or equal to 200 mg): > 90%
- Total number of gadolinium-enhancing lesions on T1-weighted MRI versus placebo ([6]; 75 mg q.d. and b.i.d., over 24 weeks): significantly reduced
- Severity of the majority of TEAEs [6]: mild or moderate
- Number of different metabolites formed (human hepatocytes; rat and human hepatocytes): 23

Molecule: hydroxyl‐evobrutinib
- Rank among metabolites in rat hepatocytes (rat hepatocytes): most abundant metabolite

Molecule: Nc1ncnc(NCC2CCN(C(=O)C(O)CO)CC2)c1-c1ccc(Oc2ccccc2)cc1 (centres unmarked) [evobrutinib‐diol]
- Rank among metabolites in human hepatocytes (human hepatocytes): main metabolite

Reference: publication PMC8604242 (Clinical and Translational Science, 2021)
